Experimental data: ChEMBL document CHEMBL4422661, “Design and Synthesis of a Novel and Selective Kappa Opioid Receptor (KOR) Antagonist (BTRX-335140)” (J Med Chem, 2019)

How the values were obtained:
[1] = AUCt in C57B16 mouse at 3 mg/kg, iv by LC-MS/MS analysis; type: ADME, organism-based; conditions: in vivo
[2] = AUCt in Sprague-Dawley rat at 5 mg/kg, po by LC-MS/MS analysis; type: ADME, organism-based; conditions: in vivo
Method in brief: (§1)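 Whole blood (250 μL) drawn via jugular vein cannula, n = 3. The iv route was sampled at 5, 15 and 30 min and 1, 2, 4, 8 and 24 h; the oral route at 15 and 30 min and 1, 2, 4, 8 and 24 h. LC-MS/MS quantitation.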

[3] = Cmax in Sprague-Dawley rat at 5 mg/kg, po by LC-MS/MS analysis; type: ADME, organism-based; set-up: dose 5 mg/kg, route oral; conditions: in vivo
[4] = Volume of distribution at steady state in Sprague-Dawley rat at 1 mg/kg, iv by LC-MS/MS analysis; type: ADME, organism-based; conditions: in vivo
Method in brief: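 Male Sprague-Dawley rats (350–400 g) received the monotartrate salt in 10:10:80 DMSO/Tween 80/water at 1 mg ml⁻¹, 1 mg kg⁻¹ i.v. or 2 mg kg⁻¹ p.o. Peripheral whole blood was sampled at 5, 15 and 30 min and 1, 2, 4, 6 and 8 h after dosing.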

[5] = Ratio of drug uptake in Sprague-Dawley rat brain to plasma at 5 mg/kg, po after 1 hr by LC-MS/MS analysis; type: ADME, organism-based
Method in brief: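 Fasted male rats (n = 2) received the monotartrate salt orally at 5 mg kg⁻¹. Plasma, brain and CSF levels were measured 1 h after dosing, and the ratio was taken from mean values.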

[6] = Oral bioavailability in C57B16 mouse at 10 mg/kg by LC-MS/MS analysis; type: ADME, organism-based; conditions: in vivo
[7] = AUCt in Sprague-Dawley rat at 1 mg/kg, iv by LC-MS/MS analysis; type: ADME, organism-based; conditions: in vivo; method in brief: as §1
[8] = AUCt in C57B16 mouse at 10 mg/kg, po by LC-MS/MS analysis; type: ADME, organism-based; conditions: in vivo
[9] = Cmax in C57B16 mouse at 10 mg/kg, po by LC-MS/MS analysis; type: ADME, organism-based; set-up: dose 10 mg/kg, route oral; conditions: in vivo
[10] = Oral bioavailability in Sprague-Dawley rat at 5 mg/kg by LC-MS/MS analysis; type: ADME, organism-based; conditions: in vivo
[11] = Volume of distribution at steady state in C57B16 mouse at 3 mg/kg, iv by LC-MS/MS analysis; type: ADME, organism-based; conditions: in vivo
[12] = Solubility of the compound at pH 7.4; type: physicochemical; conditions: buffer
[13] = Ratio of drug uptake in C57B16 mouse brain to plasma at 10 mg/kg, ip after 30 mins by LC-MS/MS analysis; type: ADME, organism-based; conditions: 0.5 h
Method in brief: (§2)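 C57Bl6 mice (n = 6) were given the monotartrate salt i.p. at 10 mg kg⁻¹ (1 mg ml⁻¹ in DMSO/Tween 80/water 1:1:8). Plasma (EDTA) and brain were taken at 30 and 120 min. Brain homogenate was precipitated with acetonitrile, levels were measured by LC-MS/MS, and values were derived by noncompartmental fitting.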

[14] = Oral bioavailability in Sprague-Dawley rat at 2 mg/kg by LC-MS/MS analysis; type: ADME, organism-based; conditions: in vivo
[15] = AUC (0 to infinity) in Sprague-Dawley rat at 2 mg/kg, po by LC-MS/MS analysis; type: ADME, organism-based; set-up: dose 2 mg/kg, time infinity, route oral; conditions: in vivo
Method in brief: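 Male Sprague-Dawley rats (350–400 g) dosed orally as the monotartrate salt, a 1 mg ml⁻¹ solution in 10:10:80 DMSO/Tween 80/water (v/v/v). Peripheral whole blood sampled at 5, 15 and 30 min and 1, 2, 4, 6 and 8 h post-dose. Concentrations measured by LC-MS/MS.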

[16] = AUC (0 to infinity) in Sprague-Dawley rat at 1 mg/kg, iv by LC-MS/MS analysis; type: ADME, organism-based; set-up: dose 1 mg/kg, route intravenous, time infinity; conditions: in vivo
[17] = Cmax in Sprague-Dawley rat at 2 mg/kg, po by LC-MS/MS analysis; type: ADME, organism-based; set-up: dose 2 mg/kg, route oral; conditions: in vivo
Method in brief: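 Male Sprague-Dawley rats (350–400 g) given monotartrate salt as 1 mg ml⁻¹ solution in 10:10:80 DMSO/Tween 80/water, 1 mg kg⁻¹ i.v. or 2 mg kg⁻¹ p.o.; peripheral whole blood sampled at 5, 15, 30 min and 1, 2, 4, 6, 8 h; concentrations by LC-MS/MS.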

[18] = Ratio of drug uptake in C57B16 mouse brain to plasma at 10 mg/kg, ip after 120 mins by LC-MS/MS analysis; type: ADME, organism-based; conditions: 2 h; method in brief: as §2

| SMILES | AUCt [1] [ng·h/mL] | AUCt [2] [ng·h/mL] | Cmax [3] [ng/mL] | Vdss [4] [L/kg] | BPR [5] | F [6] [%] | AUCt [7] [ng·h/mL] | AUCt [8] [ng·h/mL] | Cmax [9] [ng/mL] | F [10] [%] | Vdss [11] [L/kg] | solubility [12] [µM] | BPR [13] | F [14] [%] | AUC [15] [ng·min/mL] | AUC [16] [ng·min/mL] | Cmax [17] [ng/mL] | BPR [18] |
| --- | --- | --- | --- | --- | --- | --- | --- | --- | --- | --- | --- | --- | --- | --- | --- | --- | --- | --- |
| CCc1cc(F)c2nc(N3CCC(NC4CCOCC4)CC3)c(-c3nc(C)no3)c(C)c2c1.O=C(O)C(O)C(O)C(=O)O | 725 | 232 | 39.1 | 13.8 | 2.2 | 12 | 153 | 265 | 80.9 | 30.2 | 7.72 | 74 | – | – | – | – | – | – |
| Cc1ccc2nc(N3CCC(NC4CCOCC4)CC3)c(-c3nc(C)no3)cc2c1.O=C(O)C(O)C(O)C(=O)O | – | – | – | 12.95 | – | – | – | – | – | – | – | – | 2.9 | 20 | 1705 | 12740 | 110.16 | 3.8 |
